Experimental data taken from ChEMBL document CHEMBL4270598, “Synthesis and discovery of a drug candidate for treatment of idiopathic pulmonary fibrosis through inhibition of TGF-β1 pathway” (Eur J Med Chem, 2018).
The source made the active and inactive calls. The rule behind the calls is not given here.

Legend:
Mus musculus [1] = test: Antifibrotic activity in bleomycin-induced pulmonary fibrosis in C57BL/6 mouse model assessed as fibrotic area in lungs at 100 mg/kg, po qd administered from day 7 to 14 by hematoxylin-eosin staining based fluorescence microscopy; format: functional
Outline: (§1)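 Male C57BL/6 mice (7-8 weeks, n=5/group) given intratracheal bleomycin 2 U/kg under chloral hydrate anaesthesia. Dosing at 100 mg/kg daily from day 7 to day 14, sacrifice at day 14. Left lungs formalin-fixed, paraffin-embedded, 5 µm sections HE-stained. Fibrosis ratio taken as fibrotic-region pixels over total lung pixels.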

Mus musculus [2] = test: Antifibrotic activity in bleomycin-induced pulmonary fibrosis in C57BL/6 mouse model assessed as decrease in ECM production at 100 mg/kg, po qd administered from day 7 to 14 by hematoxylin-eosin staining based fluorescence microscopy; format: functional, organism-based; outline: as §1
[3] = Half life in Sprague-Dawley rat at 30 mg/kg, iv by LC-MS/MS analysis; format: ADME, organism-based; conditions: in vivo
Outline: (§2)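 Male Sprague-Dawley rats (220-350 g) given a single dose, IV 30 mg/kg or PO 150 mg/kg. Heparinized blood sampled at 2 min-8 h (IV) or 5 min-12 h (PO). Plasma protein-precipitated with acetonitrile/MeOH containing buspirone internal standard. Drug quantified by LC/MS-MS, parameters from non-compartmental analysis. n = 5 per curve.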

[4] = biological target: T1, Transforming growth factor beta-1 proprotein/Mothers against decapentaplegic homolog 3 (Mus musculus) (UniProt P04202+Q8BUN5); test: Inhibition of TGF-beta1/smad3 signaling pathway in mouse NIH/3T3 cell extract assessed as decrease in alpha-SMA protein expression at 10 uM after 24 hrs by Western blot analysis
[5] = Tmax in Sprague-Dawley rat at 30 mg/kg, iv by LC-MS/MS analysis; format: ADME, organism-based; conditions: in vivo; outline: as §2
Mus musculus [6] = test: In vivo inhibition of TGF-beta1/smad3 signaling pathway in bleomycin-induced pulmonary fibrosis in C57BL/6 mouse model assessed as decrease in smad3 phosphorylation in lung tissue at 100 mg/kg, po qd administered from day 7 to 14 by Western blot analysis; format: functional, organism-based
Mus musculus [7] = test: In vivo inhibition of TGF-beta1/smad3 signaling pathway in bleomycin-induced pulmonary fibrosis in C57BL/6 mouse model assessed as decrease in alpha-SMA level in lung tissue at 100 mg/kg, po qd administered from day 7 to 14 by immunohistochemical analysis; format: functional, organism-based
Outline: (§3)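 Lungs from bleomycin-challenged C57BL/6 mice (2 U/kg intratracheal; 100 mg/kg daily, days 7-14) were paraffin-embedded and dewaxed. Citrate (0.01 M) microwave antigen retrieval, then 5% serum block. Primary antibodies overnight at 4 °C: α-SMA 1:200, collagen I 1:100, p-Smad3 1:50. Secondary antibody 1 h at room temperature, then hematoxylin counterstain and microscopy.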

Rattus norvegicus [8] = test: AUC (0 to infinity) in Sprague-Dawley rat at 150 mg/kg, po by LC-MS/MS analysis; format: ADME, organism-based; parameters: dose 150 mg/kg, time infinity, route oral; conditions: in vivo; outline: as §2
Mus musculus [9] = test: Toxicity in C57/BL6 mouse assessed as appearance of systemic symptoms at 2 g/kg administered orally via gavage daily as single dose for 30 days; format: organism-based; conditions: in vivo, po, 2000 mg/kg, 720 h
Outline: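 C57BL/6 mice given compound by oral gavage at 2 g/kg once daily for 30 days (n=10) and observed for systemic symptoms and deaths.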

[10] = biological target: T2, Transforming growth factor beta-1 proprotein/Mothers against decapentaplegic homolog 3 (Homo sapiens) (UniProt P84022+P01137); test: Inhibition of TGF-beta1/smad3 signaling pathway in human HFL cells assessed as decrease in Col1 protein expression level at 10 uM after 24 hrs by Western blot analysis; format: cell-based
Outline: (§4)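 HFL1 human lung fibroblasts given TGF-β1 (5 ng/mL) with or without compound at 10 µM: 24 h for α-SMA (cell lysate) and collagen I (medium), 30 min for p-Smad3. RIPA lysis with phosphatase inhibitor, then Western blot. Band density normalized to β-actin. n=3.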

Rattus norvegicus [11] = test: AUC (0 to t) in Sprague-Dawley rat at 150 mg/kg, po by LC-MS/MS analysis; format: ADME, organism-based; conditions: in vivo; outline: as §2
Mus musculus [12] = test: In vivo inhibition of TGF-beta1/smad3 signaling pathway in bleomycin-induced pulmonary fibrosis in C57BL/6 mouse model assessed as decrease in smad3 phosphorylation level in lung tissue at 100 mg/kg, po qd administered from day 7 to 14 by immunohistochemical analysis; format: functional, organism-based; outline: as §3
[13] = biological target: T2, Transforming growth factor beta-1 proprotein/Mothers against decapentaplegic homolog 3 (Homo sapiens); test: Inhibition of TGF-beta1/smad3 signaling pathway in human HFL cell extract assessed as decrease in alpha-SMA protein expression at 10 uM after 24 hrs by Western blot analysis; outline: as §4
Mus musculus [14] = test: In vivo inhibition of TGF-beta1/smad3 signaling pathway in bleomycin-induced pulmonary fibrosis in C57BL/6 mouse model assessed as decrease in Col1 level in lung tissue at 100 mg/kg, po qd administered from day 7 to 14 by immunohistochemical analysis; format: functional, organism-based; outline: as §3
[15] = biological target: T1, Transforming growth factor beta-1 proprotein/Mothers against decapentaplegic homolog 3 (Mus musculus); test: Inhibition of TGF-beta1/smad3 signaling pathway in mouse NIH/3T3 cell extract assessed as decrease in Smad3 phosphorylation at 10 uM after 30 mins by Western blot analysis; format: protein assay
[16] = Stability in rat plasma assessed as parent compound remaining after 3 hrs by LC-MS/MS analysis; format: ADME, cell-free; conditions: read-out: Stability
Outline: (§5)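 Compound solution (1 mM stock) added 1:100 into blank plasma and incubated at 37 °C for up to 12 h. Aliquots quenched in acetonitrile/MeOH with buspirone internal standard and centrifuged. Parent compound and released products quantified by LC/MS-MS.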

Mus musculus [17] = test: Antifibrotic activity in bleomycin-induced pulmonary fibrosis in C57BL/6 mouse model assessed as decrease in collagen content in lung at 100 mg/kg, po qd administered from day 7 to 14 by spectrophotometric method; format: functional, organism-based
Outline: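 Bleomycin model as above: 2 U/kg intratracheal in male C57BL/6 mice, 100 mg/kg daily from day 7 to day 14. Right lungs collected at day 14, dried and acid-hydrolysed, filtered, and pH adjusted to 6.5-8.0. Hydroxyproline then measured by chloramine-T spectrophotometry.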

[18] = Tmax in Sprague-Dawley rat at 150 mg/kg, po by LC-MS/MS analysis; format: ADME, organism-based; conditions: in vivo; outline: as §2
Mus musculus [19] = test: In vivo inhibition of TGF-beta1/smad3 signaling pathway in bleomycin-induced pulmonary fibrosis in C57BL/6 mouse model assessed as decrease in Col1 protein expression level in lung tissue at 100 mg/kg, po qd administered from day 7 to 14 by Western blot analysis; format: functional, organism-based
Mus musculus [20] = test: Toxicity in C57/BL6 mouse assessed as mouse survival at 2 g/kg administered orally via gavage daily as single dose for 7 days; format: organism-based; conditions: in vivo, po, 2000 mg/kg, 168 h
Outline: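 C57BL/6 mice, 20-22 g, dosed by oral gavage once daily at 2 g/kg for 7 days, n = 10; survival recorded.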

[21] = biological target: T1, Transforming growth factor beta-1 proprotein/Mothers against decapentaplegic homolog 3 (Mus musculus); test: Inhibition of TGF-beta1/smad3 signaling pathway in mouse NIH/3T3 cells after 18 hrs by CAGA-luciferase reporter gene assay; format: cell-based
[22] = Cmax in Sprague-Dawley rat at 150 mg/kg, po by LC-MS/MS analysis; format: ADME, organism-based; parameters: dose 150 mg/kg, route oral; conditions: in vivo; outline: as §2
Rattus norvegicus [23] = test: AUC (0 to infinity) in Sprague-Dawley rat at 30 mg/kg, iv by LC-MS/MS analysis; format: ADME, organism-based; parameters: dose 30 mg/kg, time infinity, route intravenous; conditions: in vivo; outline: as §2
[24] = Drug metabolism in rat plasma assessed as (1aR,2S,5aR,6aR,9aR,9bS)-2,5a-Dimethyl-9-methyleneoctahydro-2H-oxireno[2',3':4,4a]naphtho[2,3-b]furan-8(9H)-one formation after 12 hrs by LC-MS/MS analysis; format: ADME, cell-free; outline: as §5
[25] = biological target: T2, Transforming growth factor beta-1 proprotein/Mothers against decapentaplegic homolog 3 (Homo sapiens); test: Inhibition of TGF-beta1/smad3 signaling pathway in human HFL cells assessed as decrease in smad3 phosphorylation at 10 uM after 30 mins by Western blot analysis; format: cell-based; outline: as §4
Mus musculus [26] = test: Toxicity in C57/BL6 mouse assessed as mouse survival at 1 to 5 g/kg administered orally via gavage as single dose; format: organism-based; conditions: in vivo, po
Outline: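 Male-unspecified C57BL/6 mice, 20-22 g; single oral gavage dose at 1, 2, 3, 4 and 5 g/kg, n = 10; survival recorded.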

[27] = Half life in Sprague-Dawley rat at 150 mg/kg, po by LC-MS/MS analysis; format: ADME, organism-based; conditions: in vivo; outline: as §2
[28] = Cmax in Sprague-Dawley rat at 30 mg/kg, iv by LC-MS/MS analysis; format: ADME, organism-based; parameters: dose 30 mg/kg, route intravenous; conditions: in vivo; outline: as §2
Rattus norvegicus [29] = test: AUC (0 to t) in Sprague-Dawley rat at 30 mg/kg, iv by LC-MS/MS analysis; format: ADME, organism-based; conditions: in vivo; outline: as §2
[30] = Oral bioavailability in Sprague-Dawley rat at 150 mg/kg by LC-MS/MS analysis; format: ADME, organism-based; conditions: in vivo; outline: as §2
[31] = biological target: T1, Transforming growth factor beta-1 proprotein/Mothers against decapentaplegic homolog 3 (Mus musculus); test: Inhibition of TGF-beta1/smad3 signaling pathway in mouse NIH/3T3 cells assessed as decrease in ECM production at 10 uM after 24 hrs; format: cell-based
[32] = Drug metabolism in rat plasma assessed as (3aR,4aR,5R,6R,8aR,9aR)-6-Hydroxy-8a-methyl-3-methylenedecahydro-2H-spiro[naphtho[2,3-b]furan-5,2'-oxiran]-2-one formation after 12 hrs by LC-MS/MS analysis; format: ADME, cell-free; outline: as §5

T2 sequence (P01137 whole entry, looked up): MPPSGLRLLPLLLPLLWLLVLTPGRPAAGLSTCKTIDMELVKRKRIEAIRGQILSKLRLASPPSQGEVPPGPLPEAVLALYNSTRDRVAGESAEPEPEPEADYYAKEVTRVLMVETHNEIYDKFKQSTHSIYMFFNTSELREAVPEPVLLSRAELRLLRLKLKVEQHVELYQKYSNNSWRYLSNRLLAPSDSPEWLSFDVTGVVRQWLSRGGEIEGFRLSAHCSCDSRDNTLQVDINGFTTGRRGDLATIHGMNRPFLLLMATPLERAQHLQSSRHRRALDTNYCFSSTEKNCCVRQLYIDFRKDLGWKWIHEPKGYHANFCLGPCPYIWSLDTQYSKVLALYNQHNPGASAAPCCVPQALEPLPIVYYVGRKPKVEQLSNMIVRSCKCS
T2 sequence (P84022 whole entry, looked up): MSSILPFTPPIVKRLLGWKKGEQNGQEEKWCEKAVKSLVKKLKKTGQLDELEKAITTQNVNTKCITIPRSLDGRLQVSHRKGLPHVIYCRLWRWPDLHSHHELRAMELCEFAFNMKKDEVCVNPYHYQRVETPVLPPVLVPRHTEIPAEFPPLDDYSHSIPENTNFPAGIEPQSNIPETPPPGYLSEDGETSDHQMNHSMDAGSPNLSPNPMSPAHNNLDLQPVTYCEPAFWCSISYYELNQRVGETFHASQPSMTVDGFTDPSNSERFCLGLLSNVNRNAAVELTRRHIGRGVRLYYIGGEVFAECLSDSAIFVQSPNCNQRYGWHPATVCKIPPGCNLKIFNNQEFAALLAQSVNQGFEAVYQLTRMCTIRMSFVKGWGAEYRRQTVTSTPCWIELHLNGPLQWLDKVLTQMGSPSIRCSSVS
T1 sequence (P04202 279-390 limits assumed): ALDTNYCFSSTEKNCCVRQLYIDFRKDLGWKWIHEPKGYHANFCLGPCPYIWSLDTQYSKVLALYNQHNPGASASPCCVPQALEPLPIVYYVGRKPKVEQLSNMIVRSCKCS
T1 sequence (Q8BUN5 2-425 partner limits assumed): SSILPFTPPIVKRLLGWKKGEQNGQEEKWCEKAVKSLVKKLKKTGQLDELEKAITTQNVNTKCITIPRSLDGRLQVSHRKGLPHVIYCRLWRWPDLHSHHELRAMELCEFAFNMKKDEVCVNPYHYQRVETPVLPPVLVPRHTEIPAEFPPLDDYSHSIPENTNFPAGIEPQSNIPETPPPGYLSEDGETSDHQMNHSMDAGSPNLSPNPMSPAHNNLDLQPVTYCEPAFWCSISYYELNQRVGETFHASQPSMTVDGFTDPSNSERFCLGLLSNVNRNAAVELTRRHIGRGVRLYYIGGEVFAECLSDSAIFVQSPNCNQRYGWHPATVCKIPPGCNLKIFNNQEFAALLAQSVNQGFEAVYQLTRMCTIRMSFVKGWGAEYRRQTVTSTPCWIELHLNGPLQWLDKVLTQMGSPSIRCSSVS

Row | Structure (SMILES) | Activity (Mus musculus [1]) [%] | Activity (Mus musculus [2]) | half-life [3] [min] | inhibition [4] | Tmax [5] [min] | inhibition (Mus musculus [6]) | inhibition (Mus musculus [7]) | AUC (Rattus norvegicus [8]) [ng·h/mL] | inhibition [10] | AUCt (Rattus norvegicus [11]) [ng·h/mL] | inhibition (Mus musculus [12]) | inhibition [13] | inhibition (Mus musculus [14]) | inhibition [15] | remaining at 3 h [16] [%] | Activity (Mus musculus [17]) | Tmax [18] [min] | inhibition (Mus musculus [19]) | Activity (Mus musculus [20]) | inhibition [21] | also measured
1 | C[C@H]1CCC[C@]2(C)C[C@H]3OC(=O)[C@@H](CN(C)C)[C@H]3[C@@H]3O[C@@]132.O=C(O)/C=C/C(=O)O | 71.8 | Active | 73 | Active | 2 | Active | Active | 37800 | Active | 37600 | Active | Active | Active | Active | > 50 | Active | 30 | Active | Non-Toxic | Dose-dependent effect | Activity (Mus musculus [9]): Non-Toxic; Cmax [22]: 18500 ng/mL; AUC (Rattus norvegicus [23]): 10000 ng·h/mL; Drug metabolism [24]: Metabolite_Detected; inhibition [25]: Active; Activity (Mus musculus [26]): Non-Toxic; half-life [27]: 85 min; Cmax [28]: 17500 ng/mL; AUCt (Rattus norvegicus [29]): 10000 ng·h/mL; bioavailability [30]: 75%; inhibition [31]: Active
2 | CN(C)C[C@@H]1C(=O)O[C@@H]2C[C@@]3(C)CC[C@@H](O)[C@]4(CO4)[C@@H]3C[C@H]12.O=C(O)/C=C/C(=O)O | 60.5 | Active | 81 | Active | 17 | Active | Active | 174000 | Active | 171000 | Active | Active | Active | Active | > 50 | Active | 42 | Active | Non-Toxic | Dose-dependent effect | Drug metabolism [32]: Metabolite_Detected; Cmax [22]: 62300 ng/mL; AUC (Rattus norvegicus [23]): 44900 ng·h/mL; inhibition [25]: Active; Activity (Mus musculus [26]): Non-Toxic; half-life [27]: 121 min; Cmax [28]: 22700 ng/mL; AUCt (Rattus norvegicus [29]): 43800 ng·h/mL; bioavailability [30]: 78%; inhibition [31]: Active
